According to ChEMBL document CHEMBL3872208, “Synthesis and pharmacological characterization of novel N-(trans-4-(2-(4-(benzo[d]isothiazol-3-yl)piperazin-1-yl)ethyl)cyclohexyl)amides as potential multireceptor atypical antipsychotics” (Eur J Med Chem, 2016):

What was measured:
[1] = target: T1, 5-hydroxytryptamine receptor 1A (Homo sapiens, UniProt P08908); assay: Displacement of [3H]8-OH-DPAT from recombinant human 5-HT1A receptor expressed in HEK293 cell membranes after 60 mins by scintillation counting method
T1 sequence (P08908 whole entry): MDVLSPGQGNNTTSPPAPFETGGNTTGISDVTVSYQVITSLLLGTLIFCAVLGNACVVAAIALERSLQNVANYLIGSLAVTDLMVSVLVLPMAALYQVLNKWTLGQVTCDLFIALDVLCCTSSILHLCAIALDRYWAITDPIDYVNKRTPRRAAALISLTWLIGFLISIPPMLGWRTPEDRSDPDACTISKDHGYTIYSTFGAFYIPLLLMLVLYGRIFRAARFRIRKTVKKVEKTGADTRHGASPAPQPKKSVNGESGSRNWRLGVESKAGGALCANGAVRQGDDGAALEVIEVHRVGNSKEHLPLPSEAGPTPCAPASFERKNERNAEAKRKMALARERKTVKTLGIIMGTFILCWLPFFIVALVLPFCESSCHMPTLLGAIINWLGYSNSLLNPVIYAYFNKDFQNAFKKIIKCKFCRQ

[2] = target: T2, 5-hydroxytryptamine receptor 2A (Homo sapiens, UniProt P28223); assay: Displacement of [3H]ketanserin from recombinant human 5-HT2A receptor expressed in HEK293 cell membranes after 60 mins by scintillation counting method
[3] = system: Rattus norvegicus; assay: Reversal of PCP-induced hyperlocomotion activity in ip dosed Sprague-Dawley rat pretreated for 10 mins followed by PCP challenge measured after […]; format: functional, organism-based
[4] = target: T3, Muscarinic acetylcholine receptor M1 (Homo sapiens, UniProt P11229); assay: Displacement of [3H]pirenzepine from recombinant human M1 receptor expressed in CHO cell membranes at 1 uM after 60 mins by scintillation counting method relative to control; settings: CHO cell membranes expressing recombinant human M1 receptor, probe [3H]pirenzepine
T3 sequence (P11229 whole entry): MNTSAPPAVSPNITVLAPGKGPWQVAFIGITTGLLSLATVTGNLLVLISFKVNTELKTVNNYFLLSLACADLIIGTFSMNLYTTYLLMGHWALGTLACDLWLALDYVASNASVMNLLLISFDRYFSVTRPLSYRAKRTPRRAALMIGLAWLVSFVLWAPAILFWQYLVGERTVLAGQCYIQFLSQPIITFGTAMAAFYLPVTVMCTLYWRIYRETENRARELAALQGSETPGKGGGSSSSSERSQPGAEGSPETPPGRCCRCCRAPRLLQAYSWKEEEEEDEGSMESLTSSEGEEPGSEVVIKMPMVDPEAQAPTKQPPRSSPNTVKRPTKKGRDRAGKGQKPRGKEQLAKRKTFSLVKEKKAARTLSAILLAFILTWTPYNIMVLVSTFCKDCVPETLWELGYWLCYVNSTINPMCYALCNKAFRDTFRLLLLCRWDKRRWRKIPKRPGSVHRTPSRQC
Procedure, shortened: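 Nonspecific binding defined with […]. Filtered on PEI-soaked GF/B and scintillation counted. Expressed as percent inhibition of control specific binding at a single test concentration.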

[5] = target: T4, D(2) dopamine receptor (Homo sapiens, UniProt P14416); assay: Agonist activity at D2 receptor (unknown origin) expressed in CHOK1 cells co-expressing G-alpha 15 by fluo-4 dye based FLIPR assay; format: cell-based, CHO-K1
[6] = target: T1, 5-hydroxytryptamine receptor 1A; assay: Agonist activity at 5-HT1A receptor (unknown origin) expressed in CHOK1 cells co-expressing G-alpha 15 by Fluo-4 dye based FLIPR assay; format: cell-based, CHO-K1
[7] = target: T4, D(2) dopamine receptor; assay: Antagonistic activity at D2 receptor (unknown origin) expressed in CHOK1 cells co-expressing G-alpha 15 assessed as inhibition of dopamine-induced calcium flux by fluo-4 dye based FLIPR assay; format: functional, cell-based, CHO-K1
[8] = target: D(3) dopamine receptor (Homo sapiens, UniProt P35462); assay: Antagonistic activity at D3 receptor (unknown origin) expressed in cell membranes assessed as inhibition of quinpirole-induced response after 40 mins by [35S]GTPgammaS binding assay; format: functional
Procedure, shortened: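 Membranes (20 mg membrane protein as printed) incubated 40 min at 30 °C in 50 mM Tris pH 7.4, 5 mM MgCl2, 1 mM EDTA, 100 mM NaCl, 1 mM DTT. Mix contained 0.1 nM [35S]GTPγS, GDP, quinpirole as agonist and varied compound concentrations. Nonspecific binding was taken with Gpp(NH)p. Reaction stopped with ice-cold buffer, then GF/C filtration and scintillation counting. Mean IC50 from two experiments, eight concentrations in duplicate.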

[9] = target: T2, 5-hydroxytryptamine receptor 2A; assay: Agonist activity at 5-HT2A receptor (unknown origin) expressed in CHOK1 cells co-expressing G-alpha 15 by Fluo-4 dye based FLIPR assay; format: cell-based, CHO-K1
[10] = target: T2, 5-hydroxytryptamine receptor 2A; assay: Antagonistic activity at 5-HT2A receptor (unknown origin) expressed in CHOK1 cells co-expressing G-alpha 15 assessed as inhibition of serotonin-induced calcium flux by Fluo-4 based FLIPR assay; format: functional, cell-based, CHO-K1
[11] = Cmax in Sprague-Dawley rat brain at 0.5 mg/kg, iv administered as single dose by LC-MS/MS analysis; format: ADME, organism-based; parameters: dose 0.5 mg/kg, route intravenous
Procedure, shortened: (§1)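 Male SD rats, single dose: 0.5 mg/kg i.v. or 2.0 mg/kg p.o. Vehicle is 5% DMSO, 10% Solutol HS 15 and 85% PBS. Heparinized blood is sampled at 5, 15 and 30 min and at 1, 2, 4, 8 and 24 h after dosing. Plasma is reported in ng/mL and brain in ng/g. F is derived from the p.o. and i.v. arms.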

[12] = Cmax in Sprague-Dawley rat plasma at 2.0 mg/kg, po administered as single dose by LC-MS/MS analysis; format: ADME, organism-based; parameters: dose 2 mg/kg, route oral; procedure, shortened: as §1
[13] = Cmax in Sprague-Dawley rat brain at 2 mg/kg, po administered as single dose by LC-MS/MS analysis; format: ADME, organism-based; parameters: dose 2 mg/kg, route oral; procedure, shortened: as §1
[14] = Half life in Sprague-Dawley rat plasma at 2.0 mg/kg, po administered as single dose by LC-MS/MS analysis; format: ADME, organism-based; procedure, shortened: as §1
[15] = Tmax in Sprague-Dawley rat plasma at 2 mg/kg, po administered as single dose by LC-MS/MS analysis; format: ADME, organism-based; procedure, shortened: as §1
[16] = AUC (0 to t) in Sprague-Dawley rat plasma at 0.5 mg/kg, iv administered as single dose by LC-MS/MS analysis; format: ADME, organism-based; procedure, shortened: as §1
[17] = AUC (0 to t) in Sprague-Dawley rat brain at 0.5 mg/kg, iv administered as single dose by LC-MS/MS analysis; format: ADME, organism-based; procedure, shortened: as §1
[18] = AUC (0 to t) in Sprague-Dawley rat plasma at 2 mg/kg, po administered as single dose by LC-MS/MS analysis; format: ADME, organism-based; procedure, shortened: as §1
[19] = Apparent clearance in Sprague-Dawley rat plasma at 0.5 mg/kg, iv administered as single dose by LC-MS/MS analysis; format: ADME, organism-based; settings: read-out: CL(app) (converted); procedure, shortened: as §1
[20] = Apparent clearance in Sprague-Dawley rat plasma at 2 mg/kg, po administered as single dose by LC-MS/MS analysis; format: ADME, organism-based; settings: read-out: CL(app) (converted); procedure, shortened: as §1
[21] = target: Voltage-gated inwardly rectifying potassium channel KCNH2 (Homo sapiens, UniProt Q12809)
[22] = target: T2, 5-hydroxytryptamine receptor 2A; settings: CHO-K1, 10 uM

T2 sequence (P28223 whole entry): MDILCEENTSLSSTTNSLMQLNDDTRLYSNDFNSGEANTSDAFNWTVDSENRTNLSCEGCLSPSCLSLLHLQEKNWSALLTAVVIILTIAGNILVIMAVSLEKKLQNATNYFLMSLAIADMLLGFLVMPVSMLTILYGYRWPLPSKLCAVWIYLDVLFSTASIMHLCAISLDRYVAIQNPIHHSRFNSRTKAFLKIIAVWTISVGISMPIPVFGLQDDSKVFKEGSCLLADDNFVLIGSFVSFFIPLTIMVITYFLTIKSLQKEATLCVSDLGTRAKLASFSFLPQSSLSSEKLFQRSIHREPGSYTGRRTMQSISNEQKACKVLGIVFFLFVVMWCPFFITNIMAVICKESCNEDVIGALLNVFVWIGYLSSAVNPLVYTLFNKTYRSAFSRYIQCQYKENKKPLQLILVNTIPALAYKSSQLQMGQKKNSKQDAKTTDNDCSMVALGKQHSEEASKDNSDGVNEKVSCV
T4 sequence (P14416 whole entry): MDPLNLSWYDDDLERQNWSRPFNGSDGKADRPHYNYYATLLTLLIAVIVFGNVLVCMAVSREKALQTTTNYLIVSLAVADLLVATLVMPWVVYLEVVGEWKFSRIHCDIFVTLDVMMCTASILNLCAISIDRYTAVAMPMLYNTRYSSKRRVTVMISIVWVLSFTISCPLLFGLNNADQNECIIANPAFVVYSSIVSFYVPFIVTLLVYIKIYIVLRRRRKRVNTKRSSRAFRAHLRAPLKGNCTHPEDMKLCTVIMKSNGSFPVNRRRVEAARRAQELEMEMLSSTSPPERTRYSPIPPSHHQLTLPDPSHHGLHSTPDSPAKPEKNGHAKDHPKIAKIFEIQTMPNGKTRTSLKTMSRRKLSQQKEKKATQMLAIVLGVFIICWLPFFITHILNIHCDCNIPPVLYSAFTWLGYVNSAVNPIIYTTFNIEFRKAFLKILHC
Chain of D(3) dopamine receptor (P35462 whole entry): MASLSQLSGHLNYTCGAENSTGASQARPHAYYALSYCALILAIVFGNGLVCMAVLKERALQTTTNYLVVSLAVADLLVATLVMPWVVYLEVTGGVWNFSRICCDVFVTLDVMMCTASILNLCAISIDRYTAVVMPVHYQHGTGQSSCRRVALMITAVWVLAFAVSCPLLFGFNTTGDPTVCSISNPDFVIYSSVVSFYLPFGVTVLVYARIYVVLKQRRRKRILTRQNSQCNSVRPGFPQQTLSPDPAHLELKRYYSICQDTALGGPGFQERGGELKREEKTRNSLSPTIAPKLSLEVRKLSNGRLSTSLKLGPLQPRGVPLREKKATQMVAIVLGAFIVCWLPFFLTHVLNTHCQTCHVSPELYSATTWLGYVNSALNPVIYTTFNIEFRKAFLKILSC
Chain of Voltage-gated inwardly rectifying potassium channel KCNH2 (Q12809 whole entry): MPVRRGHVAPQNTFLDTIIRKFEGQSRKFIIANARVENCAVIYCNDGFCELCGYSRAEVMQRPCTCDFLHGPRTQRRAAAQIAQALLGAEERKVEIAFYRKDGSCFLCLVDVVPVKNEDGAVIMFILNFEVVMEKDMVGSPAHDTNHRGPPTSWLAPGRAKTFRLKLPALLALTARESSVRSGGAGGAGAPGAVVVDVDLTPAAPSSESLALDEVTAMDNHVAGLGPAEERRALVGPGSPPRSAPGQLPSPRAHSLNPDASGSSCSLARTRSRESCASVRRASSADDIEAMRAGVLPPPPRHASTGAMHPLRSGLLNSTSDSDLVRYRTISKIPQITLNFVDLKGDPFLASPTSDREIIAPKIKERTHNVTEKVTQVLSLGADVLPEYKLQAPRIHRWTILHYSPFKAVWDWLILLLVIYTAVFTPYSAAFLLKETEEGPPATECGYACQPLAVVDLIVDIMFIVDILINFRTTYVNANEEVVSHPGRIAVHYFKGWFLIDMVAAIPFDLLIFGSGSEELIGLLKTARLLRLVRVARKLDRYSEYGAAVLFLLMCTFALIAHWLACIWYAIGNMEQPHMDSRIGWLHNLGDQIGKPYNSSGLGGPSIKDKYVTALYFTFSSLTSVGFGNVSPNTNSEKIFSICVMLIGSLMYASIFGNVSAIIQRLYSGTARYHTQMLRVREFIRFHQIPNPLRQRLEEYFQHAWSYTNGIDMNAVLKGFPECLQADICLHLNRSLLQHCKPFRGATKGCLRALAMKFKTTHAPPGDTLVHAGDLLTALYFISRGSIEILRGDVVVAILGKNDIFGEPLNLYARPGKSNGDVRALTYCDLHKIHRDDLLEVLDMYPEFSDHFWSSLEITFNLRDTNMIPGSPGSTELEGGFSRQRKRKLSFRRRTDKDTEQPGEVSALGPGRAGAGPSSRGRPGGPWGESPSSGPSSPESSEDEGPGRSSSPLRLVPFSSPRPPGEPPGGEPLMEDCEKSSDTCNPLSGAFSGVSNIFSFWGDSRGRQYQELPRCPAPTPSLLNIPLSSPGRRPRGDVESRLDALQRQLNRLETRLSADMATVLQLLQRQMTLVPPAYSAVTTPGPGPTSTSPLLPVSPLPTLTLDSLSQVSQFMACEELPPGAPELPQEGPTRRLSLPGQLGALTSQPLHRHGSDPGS

## O=C(N[C@H]1CC[C@H](CCN2CCN(c3nsc4ccccc34)CC2)CC1)c1ccco1
[1]
  Ki: 0.0013 µM
[2]
  Ki: 0.00023 µM
[3]
  Activity: Dose-dependent effect
[4]
  inhibition at 1 h, 1 µM: 50.6%
[5]
  EC50: > 10 µM
[6]
  EC50: > 10 µM
[7]
  IC50: 0.0614 µM
[8]
  IC50: 0.00139 µM
[9]
  EC50: > 10 µM
[10]
  IC50: 0.0318 µM
[11]
  Cmax: 259 ng/mL
[12]
  Cmax: 18.4 ng/mL
[13]
  Cmax: 52.8 ng/mL
[14]
  half-life: 1.7 h
[15]
  Tmax: 0.5 h
[16]
  AUC(0-t): 106 ng·h/mL
[17]
  AUC(0-t): 1070 ng·h/mL
[18]
  AUC(0-t): 55 ng·h/mL
[19]
  clearance: 76.7 mL/min/kg
[20]
  CL/F: 582 mL/min/kg
[21]
  IC50: 2.11 µM
[22]
  inhibition: 97%
